The values that follow come from ChEMBL document CHEMBL4513216, “Probing the Open Global Health Chemical Diversity Library for Multistage-Active Starting Points for Next-Generation Antimalarials” (ACS Infect Dis, 2020).

The data set is described as follows: Toxicity liver stage against HepG2, at 10uM. It counts as cell-based. More on the design: test concentration 10 uM, cell line HepG2-A16-CD81EGFP. The note with it: human, HepG2-A16-CD81EGFP cells; read-out: INHIBITION
The method in brief:
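Uninfected HepG2-A16-CD81EGFP cells, 3 × 10^3 per well, 1536-well, plated on prespotted compound at 10 μM final, parasite-free screening media added to match infected plates; puromycin 10 μM positive, DMSO 0.5% negative; run in parallel with 48 h PbLuc assay at 37 °C, 5% CO2; viability by CellTiter-Glo luminescence, normalized to controls.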

With `CC(NC(=O)CSCC(N)=O)c1ccc(Oc2ccccc2)cc1` (configuration not stated), the cytotoxicity at 10 µM was 2.98%.
Then `CC(C)(C)c1cc(NC(=O)C2CCCO2)n(-c2ccccn2)n1` (configuration not stated), with -1.26%.
As for `CCCC(=O)Nc1cnn(CC(=O)Nc2ccc(SC)cc2)c1`, the cytotoxicity at 10 µM is -8.81%.
Next, `CC(C)Oc1nnc(SCC(=O)NCC(=O)N2CCCC2)s1`: 1.38%.
Next, `CCCN(C(=O)c1ccncc1)c1nc2c(s1)CCc1c-2cnn1C`: -14.6%.
Next, `CC(O)CN1CCN(C(=O)CN(C)c2ccc(Cl)cn2)CC1` (configuration not stated): -1.95%; `Cc1cccc(CN2C[C@@H]3CN(C(=O)[C@H]4CCCO4)C[C@@H]3C2=O)c1`: 9.95%.
Regarding `Cc1ccc2c(n1)N(CCN(C)C)CCN(C(=O)N1CCOCC1)C2`, the cytotoxicity at 10 µM is -73.1%.
Next, `COCCOc1ncccc1C(=O)N1CCCC(n2ccnc2C)C1` (configuration not stated): -7.52%.
For the compound `CC(C)NC(=O)C1CN(C(=O)COc2ccccc2)CC12CCOCC2` (configuration not stated), the cytotoxicity at 10 µM was -78.3%.
For the compound `O=C(NCC1(O)CCOc2ccccc21)Nc1ccc2c(c1)OCO2` (configuration not stated), the cytotoxicity at 10 µM was -5.12%.
Take `Cc1cccc(N(CCC(N)=O)C(=O)c2cc(-n3cccn3)ccn2)c1`: the cytotoxicity at 10 µM is -1.5%.
As to `CC(=O)C(C)CC(=O)N(Cc1cccc(C)c1)C(C)C` (configuration not stated), the cytotoxicity at 10 µM was -3.73%.
As for `CN(C)Cc1cc(C2CCN(C(=O)C3CC34CCC4)CC2)nn1C` (configuration not stated), the cytotoxicity at 10 µM was -15%.
Consider `Cc1cc(C(=O)N2CC[C@H]3[C@H]2CCN3S(C)(=O)=O)c(C)o1`, for which the cytotoxicity at 10 µM was -83.1%.
Consider `Cc1nc2c(c(NCCc3nc4c(s3)CCCC4)n1)CCNCC2`, for which the cytotoxicity at 10 µM is -7.33%.
Consider `CCCS(=O)(=O)N1CC[C@H]2O[C@@H](c3nc(C)no3)CC[C@H]21`, for which the cytotoxicity at 10 µM is -2.48%.
Next, `Cc1nn(C)c(C)c1C1CCCN1C(=O)CCCNc1ncccn1` (configuration not stated): -3.43%.
On to `CC(C)(C)n1ncc2c(=O)n(CC(=O)NCc3ccco3)cnc21`, for which the cytotoxicity at 10 µM is -1.6%.
As to `COCCn1ccc2c(C(=O)O)cccc21`, the cytotoxicity at 10 µM is -3.37%.
For the compound `Cc1cc(C)n(C2CCCN(C(=O)c3cccc4c3OCO4)C2)n1` (configuration not stated), the cytotoxicity at 10 µM is -3.88%.
Then `CC(=O)N1CCCc2cc(Nc3nccn(C)c3=O)ccc21`, with -49.4%; and `CCC(=O)NC1CCCN(c2cncc(OCc3ccccc3)n2)C1` (configuration not stated), with -2.08%.
Next, `O=C(NCc1cccnc1)c1cn(CCc2ccccc2)nn1`: 4.39%; `CCCNC(=O)C(C)NC(=O)CCc1ccccc1Br` (configuration not stated): 14.5%; `CS(=O)(=O)NCCC(=O)N1Cc2cnc(-c3ccccc3)nc2C1`: -4.65%.
Turning to `COc1c(CNC(c2ccccc2)c2ccc(F)cc2)c(C)nn1C` (configuration not stated), the cytotoxicity at 10 µM was -5.16%.
For the compound `O=C(NCC1CC1)[C@H]1C[C@H]2CN(S(=O)(=O)Cc3ccccc3)C[C@@H]1O2`, the cytotoxicity at 10 µM came out at 7.56%.
Next, `COc1ccc(CNC(=O)Nc2cccnc2OC)cc1O`: -26.3%; `CCCc1noc(CCC(=O)N2CCCC2Cn2cc(C)cn2)n1` (configuration not stated): -1.11%.
`CN1CCN(C(=O)Cc2ccc(F)cc2)Cc2cccnc21`: the cytotoxicity at 10 µM is 0.0773%.
As to `Cc1cc(NC(=O)NCCO)nn1-c1ccc(Cl)cc1Cl`, the cytotoxicity at 10 µM was -136%.
Take `O=C([C@@H]1C[C@@H]2CCN(C3CCOCC3)C[C@@H]2O1)N1CCOCC1`: the cytotoxicity at 10 µM turned out to be 7.34%.
As to `O=S(=O)(c1cn[nH]c1)N1CCCC1c1cc[nH]n1` (configuration not stated), the cytotoxicity at 10 µM is -23%.
Then `CCn1nc(C)c2nnn(CC(=O)Nc3ccc(C)cc3)c(=O)c21`, with 8.49%.
Next, `O=C(CCC(=O)N1CCC(OCc2cccnc2)CC1)c1ccccc1`: -3.33%; `COCCN(Cc1ccc(F)cc1Cl)C(=O)c1cc[n+]([O-])cc1`: 4.75%; `CCNC(=O)[C@@H]1C[C@@H](NC(=O)c2cnc[nH]c2=O)CN1Cc1ccsc1`: -6.94%.
Then `c1cnnc(NCC2CN(CCn3cccn3)CCO2)c1` (configuration not stated), with 5.53%; and `N#Cc1cccc(C(=O)N2CCC3(CCC(=O)N(C4CC4)C3)CC2)c1`, with 0.194%.
As for `CN(CCc1ccccn1)C(=O)CCC1CCCN(c2cnccn2)C1` (configuration not stated), the cytotoxicity at 10 µM came out at 4.13%.
Next, `CC(NC(=O)NCCCn1ccnc1)c1ccc2c(c1)CCC(=O)N2` (configuration not stated): -4.74%.
For the compound `CCCC(C)(C)NC(=O)c1cnc(C)s1`, the cytotoxicity at 10 µM was found to be 4.51%.
In the case of `NC(=O)c1cn(CC2CC2)c(C2CC2)n1`, the cytotoxicity at 10 µM was 0.524%.
Regarding `CS(=O)(=O)CCSCc1cccc2cccnc12`, the cytotoxicity at 10 µM was -6.64%.
Then `O=C(CCc1ccsc1)N(Cc1ccccn1)C1CC1`, with -4.87%; and `COCCNC(=O)Nc1ccn(-c2cccc(C(F)(F)F)c2)n1`, with -1.94%; and `CCc1ccc(C2COCCN2C(=O)Nc2cc(C)on2)o1` (configuration not stated), with -4.31%.
For the compound `O=C(c1ccncn1)N1CCC[C@]2(C[C@@H](OCC3CC3)CO2)C1`, the cytotoxicity at 10 µM was -78.9%.
Turning to `CC(C)n1cnnc1CN(C)C(=O)c1cccnc1O`, the cytotoxicity at 10 µM turned out to be 2.1%.
Then `CCNC(=O)C(C)NC(=O)c1cnc(-c2ccc(C)cc2C)s1` (configuration not stated), with -18.7%; and `CN(C)C(=O)CN1CCc2onc(-c3ccccc3F)c2C1`, with 2.45%.
For the compound `O=C1C(Nc2nccn3cnnc23)CCCN1c1ccccc1Cl` (configuration not stated), the cytotoxicity at 10 µM was 9.05%.
Next, `COc1ccc(F)cc1CN(CC(N)=O)C(C)C`: -1.68%; `CC1CCN(CCNC(=O)Nc2ccc(F)cc2Cl)CC1`: 4.68%; `O=C(c1ccco1)N1CC[C@@H]2O[C@H](COCC3CCOCC3)CC[C@@H]21`: 6.8%.
Then `COCCN1C[C@H]2CCC[C@@H](CNc3ncccn3)[C@H]2C1`, with -112%; and `CC(=O)N[C@@H]1CN(Cc2ccco2)C[C@H]1c1ccc(C)o1`, with -3.33%.
Turning to `Cc1nc(CN2CCc3nn(C(C)C)c(=O)cc3C2)oc1C`, the cytotoxicity at 10 µM is -7.52%.
As to `O[C@@H]1Cc2ccccc2[C@@H]1Nc1ncccc1F`, the cytotoxicity at 10 µM was 13.3%.
Then `CCc1nc(C2CCCN2C(=O)c2csc(NC(C)=O)n2)no1` (configuration not stated), with -5.12%.
With `COc1cccc(NC(=O)N(CCO)Cc2ccsc2)c1`, the cytotoxicity at 10 µM is -9.87%.
For the compound `CC(=O)N1CCN(c2cnnc(N3CCCC3)c2)CC1`, the cytotoxicity at 10 µM came to 8.19%.
Take `CC(C)(C)CC(=O)N[C@@H]1CO[C@H](CNC(=O)c2ccncc2)[C@H]1O`: the cytotoxicity at 10 µM was -3.81%.
In the case of `CCOC(=O)c1ccc(NC(=O)Cn2cc(I)cn2)cc1`, the cytotoxicity at 10 µM came to 2.96%.
Next, `COc1cc(-c2cnnc(NCC3CC3)n2)cc(OC)c1OC`: 8.11%.
Then `Cc1nc(C)n(C2CCCN(C(=O)CCc3cscn3)C2)n1` (configuration not stated), with 6.74%; and `CN(C)CCN1C[C@@H]2CN(S(=O)(=O)c3cccs3)C[C@@H]2C1=O`, with 0.0221%; and `CCNc1cc2c(nn1)CCN(C(=O)Cc1noc3ccccc13)C2`, with -7.42%.
Take `COCc1nc2n(n1)CCCC2Nc1nc(C(C)C)ns1` (configuration not stated): the cytotoxicity at 10 µM was 5.6%.
Next, `CCc1ccc(C(=O)Nc2ccc(CC3CC(=O)NC3=O)cc2)s1` (configuration not stated): -0.95%; `CC(=O)N1CCC(CCNC(C)Cc2ccc(F)cc2)CC1` (configuration not stated): -11.4%.
Then `CCNC(=O)[C@@H]1C[C@@H](NC(=O)Cc2cc(C)no2)CN1Cc1ccsc1`, with 5.62%; and `Cc1n[nH]c(C)c1CNC(=O)CSCc1ccccc1Cl`, with -4.02%; and `CN(C)[C@@H]1CN(C(=O)Cc2ccsc2)[C@@H]2CCCO[C@H]12`, with 3.08%.
On to `CC(c1ccon1)N(C)C(=O)C1CCN(CC(N)=O)CC1` (configuration not stated), for which the cytotoxicity at 10 µM was -4.83%.
Next, `O=C(c1cc2c(F)cccc2[nH]1)N1CCC(Nc2cccnn2)CC1`: -19.3%; `CNCCCNc1nc(C2CCCC2)nc2c1cnn2C`: 6.63%; `COc1cc2cc3c(nc2cc1OC)OCCN(CC1CC1)C3`: 5.37%.
On to `CN1CCN(c2cc(CNC(=O)c3cccnc3O)ccn2)CC1`, for which the cytotoxicity at 10 µM was -5.42%.
Next, `CN1CCN(C2CCN(CCOc3ccc(C#N)cc3)CC2)C1=O`: -1.03%; `CN(Cc1ccccc1F)C(C(N)=O)c1ccccc1` (configuration not stated): -2.09%; `O=C(NCc1cccs1)c1[nH]nc2c1CS(=O)(=O)CC2`: 1.41%.
Then `Cc1ncc2c(c1CNC(=O)C1(C)CCCCO1)CCNC2` (configuration not stated), with -27.9%.
Next, `COc1ccsc1C(=O)NCCNc1ccccc1`: -4.15%; `COCc1ncn2c1CN(C(=O)c1ccco1)CC2`: 9.32%; `CCC(O)CN1CCN(C(=O)C2(c3ccc(C)c(OC)c3)CC2)CC1` (configuration not stated): 3.83%.
For `CCOc1ccccc1CNC(=O)c1cnn(CC)c1C(F)(F)F`, the cytotoxicity at 10 µM came to 3.67%.
As to `CCN(CC)CCNC(=O)c1nn(CC)cc1Cl`, the cytotoxicity at 10 µM worked out at 2.58%.
Then `CCOC(=O)CC1CCCCN1C(=O)c1cc(C)oc1C` (configuration not stated), with 5.44%; and `COCC1CC2(CCN(C(=O)c3ccc(F)cc3C)CC2)CO1` (configuration not stated), with -108%; and `O=C(CCC(=O)NCc1cccc(Br)c1)NCCN1CCCC1`, with 10%.
Turning to `c1cncc(CN2CCc3c(nnn3CC3CC3)C2COCC2CC2)c1` (configuration not stated), the cytotoxicity at 10 µM is 3.88%.
Regarding `CC(NC(=O)Cn1cccnc1=O)c1ccc(OC(F)(F)F)cc1` (configuration not stated), the cytotoxicity at 10 µM worked out at 1.66%.
Next, `CCOCCN1Cc2cnn(C)c2C(COCC)C1` (configuration not stated): -62.6%; `Cc1ccc(C(=O)NS(=O)(=O)Cc2ccccc2)cc1S(C)(=O)=O`: 3.09%; `CC(Cc1ccccc1Br)NC(=O)CCS(C)(=O)=O` (configuration not stated): -4.44%.
